Results pooled from the literature.
pIC50: −log10 of the molar value.
FABP1: Fatty acid-binding protein, liver (FABP1, Homo sapiens, UniProt P07148)
MAL12: Alpha-glucosidase MAL12 (MAL12, Saccharomyces cerevisiae S288c, UniProt P53341)
SQLE: Squalene monooxygenase (SQLE, Homo sapiens, UniProt Q14534)

Nc1ccn(C[C@@H](CO)OCP(=O)(O)O)c(=O)n1 has a pIC50 of 2.85 (Solute carrier family 22 member 6 (SLC22A6, Homo sapiens, UniProt Q4U2R8, F438Y); transporter uptake, inhibitor, fluorescence).
With CCCOc1ccc2c(c1)O/C(=C\c1ccc(OC(C)(C)C(=O)O)c(Cl)c1)C2=O the pIC50 was 5.11 (FABP1; cell-free assay, inhibitor, fluorescence; pH 7.4).
C[C@H]1CN(C(=O)Nc2ccc(C(F)(F)F)cc2)CCN1c1ccnc(Nc2cccc(O)c2)n1 has a pIC50 of 5.69 (MAL12; enzyme activity, inhibitor, absorbance; pH 6.9).
CN1CCC(CNc2ccc3ncc(-c4cccc(OC(F)(F)F)c4)n3n2)CC1 gave a pIC50 of 5.32 (Alpha-1A adrenergic receptor (ADRA1A, Homo sapiens, UniProt P35348); calcium signal, antagonist).
For COc1ccc(Cl)cc1C(=O)NCCc1ccc(S(=O)(=O)NC(=O)NC2CCCCC2)cc1, the pIC50 was 4.75 (Solute carrier family 22 member 6 (SLC22A6, Homo sapiens, UniProt Q4U2R8, F442A); transporter uptake, inhibitor, fluorescence).
Cc1cc2c(cc1C)N[C@H](c1ccccc1)[C@@H](O)C(=O)N2 gave a pIC50 of 6.18 (Cyclin-dependent kinase 5 (CDK5, Homo sapiens, UniProt Q00535); enzyme activity, inhibitor, ELISA).
COc1cc(-c2oc3cc(O)cc(O)c3c(=O)c2O)ccc1O gave a pIC50 of 4.94 (SQLE; enzyme activity, inhibitor, radiometric).
CCCOc1ccc2c(c1)O/C(=C\c1ccc(OC(C)(C)C(=O)O)cc1)C2=O has a pIC50 of 5.03 (FABP1; cell-free assay, inhibitor, fluorescence; pH 7.4).
With C[C@H]1CN(C(=O)Nc2ccc(C(F)(F)F)cc2)CCN1c1ccnc(Nc2cccc(Cl)c2)n1 the pIC50 was 5.46 (MAL12; enzyme activity, inhibitor, absorbance; pH 6.9).
For COc1ccc(-c2nn(-c3ccccc3)cc2C2C(C(C)=O)=C(C)n3c(=O)c4ccccc4c(=O)n32)cc1 (centres unmarked), the pIC50 was 4.86 (MAL12; enzyme activity, inhibitor, absorbance).
Cc1ccc(NC(=O)N2CCN(c3ccnc(Nc4ccc(Cl)cc4)n3)[C@H](C)C2)cc1 has a pIC50 of 5.11 (MAL12; enzyme activity, inhibitor, absorbance; pH 6.9).
The pIC50 of Cc1cc(/C=C2\Oc3cc(OCCC(C)C)ccc3C2=O)cc(C)c1OC(C)(C)C(=O)O is reported as 5.02 (FABP1; cell-free assay, inhibitor, fluorescence; pH 7.4).
The pIC50 of COc1ccc(NC(=O)N2CCN(c3ccnc(Nc4ccc(Cl)cc4)n3)[C@@H](C)C2)cc1 is reported as 5.13 (MAL12; enzyme activity, inhibitor, absorbance; pH 6.9).
For Cc1cc(/C=C2\Oc3cc(OCC(C)C)ccc3C2=O)cc(C)c1OC(C)(C)C(=O)O, the pIC50 was 5.32 (FABP1; cell-free assay, inhibitor, fluorescence; pH 7.4).
C[C@@H]1CN(C(=O)Nc2ccc(Cl)c(Cl)c2)CCN1c1ccnc(Nc2ccc(Cl)cc2)n1 gave a pIC50 of 5.34 (MAL12; enzyme activity, inhibitor, absorbance; pH 6.9).
With NS(=O)(=O)c1ccc(-n2nc(C(=O)NN=Cc3ccccc3O)cc2-c2ccccc2)cc1 the pIC50 was 4.80 (Focal adhesion kinase 1 (PTK2, Homo sapiens, UniProt Q05397); enzyme activity, inhibitor, ELISA).
With CC(=O)C1=C(C)n2c(=O)c3ccccc3c(=O)n2C1c1cn(-c2ccccc2)nc1-c1ccc(O)cc1 (centres unmarked) the pIC50 was 3.31 (MAL12; enzyme activity, inhibitor, absorbance).
For COc1cc(C2Oc3cc([C@H]4Oc5cc(O)cc(O)c5C(=O)[C@@H]4O)ccc3OC2CO)ccc1O (some centres unmarked), the pIC50 was 5.73 (SQLE; enzyme activity, inhibitor, radiometric).
With CNC(=O)[C@H](Cc1c[nH]c2ccccc12)NC(=O)[C@@H](CC(=O)NO)CC(C)C the pIC50 was 6.11 (Disintegrin and metalloproteinase domain-containing protein 10 (ADAM10, Homo sapiens, UniProt O14672); enzyme activity, inhibitor).
The pIC50 of CCOc1ccc2c(c1)O/C(=C\c1cc(C)c(OC(C)(C)C(=O)O)c(C)c1)C2=O is reported as 5.07 (FABP1; cell-free assay, inhibitor, fluorescence; pH 7.4).
CC[N+](CC)(CC)Cc1ccccc1.CC[N+](CC)(CC)Cc1ccccc1.[Br][Co-2]([Br])([Br])[Br] has a pIC50 of 4.96 (Tyrosine-protein phosphatase non-receptor type 1 (PTPN1, Homo sapiens, UniProt P18031); enzyme activity, inhibitor).
For CC(C)NC(=O)COc1cccc(-c2nc(Nc3ccc4[nH]ncc4c3)c3ccccc3n2)c1, the pIC50 was less than 6.00 (Solute carrier family 22 member 6 (SLC22A6, Homo sapiens, UniProt Q4U2R8); transporter uptake, inhibitor, radiometric; HEK293).
C[C@H]1CN(C(=O)Nc2ccc(C(F)(F)F)cc2)CCN1c1ccnc(Nc2ccc(Cl)cc2)n1 has a pIC50 of 5.96 (MAL12; enzyme activity, inhibitor, absorbance; pH 6.9).
The pIC50 of Cc1cc(/C=C2\Oc3cc(OCC4CC4)ccc3C2=O)cc(C)c1OC(C)(C)C(=O)O is reported as 5.44 (FABP1; cell-free assay, inhibitor, fluorescence; pH 7.4).
C[C@H]1CN(C(=O)Nc2ccc(C(F)(F)F)cc2)CCN1c1ccnc(Nc2ccc(Cl)c(O)c2)n1 has a pIC50 of 6.36 (MAL12; enzyme activity, inhibitor, absorbance; pH 6.9).
For CCN(CC)C(C)CN1c2ccccc2Sc2ccccc21 (centres unmarked), the pIC50 was 5.77 (SQLE; enzyme activity, inhibitor, absorbance; pH 7.4, with preincubation).
With CC(C)=CCC/C(C)=C/CC/C(C)=C/CC/C=C(\C)CC/C=C(\C)CCCNC1CC1 the pIC50 was 5.57 (SQLE; enzyme activity, inhibitor, radiometric).
COc1ccc2c(c1)O/C(=C\c1cc(C)c(OC(C)(C)C(=O)O)c(C)c1)C2=O gave a pIC50 of 5.05 (FABP1; cell-free assay, inhibitor, fluorescence; pH 7.4).
OCCN1CCN(CCCN2c3ccccc3Sc3ccc(C(F)(F)F)cc32)CC1 has a pIC50 of 4.91 (SQLE; enzyme activity, inhibitor, absorbance; pH 7.4, with preincubation).
